Data: ChEMBL document CHEMBL2331523, “Regioselective synthesis of isoxazole-mercaptobenzimidazole hybrids and their in vivo analgesic and anti-inflammatory activity studies” (2013)

How the values were obtained:
Assay type in all cases: functional
Mus musculus = test: Analgesic activity in mouse assessed as increase in paw withdrawal latency at 50 mg/kg after 120 mins by hot plate test (reference value: 6.07 +/- 0.057 secs)
Rattus norvegicus [1] = test: Antiinflammatory activity in rat assessed as inhibition of carrageenan-induced paw oedema at 50 mg/kg after 60 mins relative to untreated control; settings: 1 h
Summary of the method: (§1)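 Carrageenan-induced hind-paw oedema (Winter method). The text names both rats and mice. Test agents dosed at 100 mg/kg body weight, reference at 50 mg/kg body weight. Paw thickness measured in mm at 60 and 180 min after carrageenan injection. Percent oedema inhibition calculated against the saline control group. Six animals per group, mean ± SD. One-way ANOVA with Newman-Keuls test.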

Rattus norvegicus [2] = test: Antiinflammatory activity in rat assessed as inhibition of carrageenan-induced paw oedema at 50 mg/kg after 180 mins relative to untreated control; settings: 3 h; summary of the method: as §1

Row | SMILES | Time (Mus musculus) [s] | inhibition in vivo at 50 mg/kg (Rattus norvegicus [1]) [%] | inhibition in vivo at 50 mg/kg (Rattus norvegicus [2]) [%]
1 | CC(C)=CCN1CC[C@]2(C)c3cc(O)ccc3C[C@H]1[C@H]2C [(+)-PENTAZOCINE] | 14.1 | – | –
2 | O=C(O)Cc1ccccc1Nc1c(Cl)cccc1Cl [DICLOFENAC] | – | 44.5 | 45.8
